Experimental findings from ChEMBL document CHEMBL3244305, “Analogues of 8-azainosine” (J Med Chem, 1977) are described below.

Calls of active or inactive are those of the source. The calls are words filed in the database; no cut-off is given here.

Data set [1] is described as follows: Cytotoxicity against human Hep2 cells assessed as growth inhibition. As to conditions: HEp-2, read-out: ED50 (the source's name). The data set is classed as functional. Put shortly: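 Human epidermoid carcinoma No. 2 (H.Ep. No. 2) cells grown in culture with compound. ED50 is the concentration that holds growth of treated cells to 50% of untreated controls.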

The subject of data set [2] is HEp-2. In words: Cytotoxicity against human Hep2 cells assessed as growth inhibition at 50 uM. The data set is classed as functional, cell-based.
Data set [3] has as its system L1210. In words: Antitumor activity against mouse L1210 cells allografted in ip dosed BD2F1 mouse assessed as increase in life span administered 1 to 9 days measured on day 10 to 12 relative to control. The data set is classed as functional.
Data set [4] relates to HEp-2. In words: Resistance ratio of ED50 for adenine phosphoribosyltransferase/adenosine kinase deficient 2-fluoro adenine/2-fluoro adenosine-resistant human Hep2 cells to ED50 for wild type human Hep2 cells. The data set is classed as functional.
Data set [5] deals with HEp-2. Description: Resistance ratio of ED50 for adenosine kinase deficient 6-(methylthio)purine ribonucleoside-resistant human Hep2 cells to ED50 for wild type human Hep2 cells. The format is functional. Put shortly: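 ED50 is measured as growth inhibition to 50% of untreated controls in an H.Ep. No. 2 subline resistant to 6-(methylthio)purine ribonucleoside that lacks adenosine kinase. It is divided by the ED50 in the sensitive (wild) H.Ep. No. 2 line.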

The test system of data set [6] is HEp-2. In words: Resistance ratio of ED50 for hypoxanthine-guanine phosphoribosyl transferase/adenosine kinase deficient 6-mercaptopurine/6-(methylthio)purine ribonucleoside-resistant human Hep2 cells to ED50 for wild type human Hep2 cells. The format is functional.
In data set [7] the test system is L1210. In words: Antitumor activity against mouse L1210 cells allografted in BD2F1 mouse assessed as increase in life span at 60 mg/kg, ip administered 1 to 9 days measured on day 10 to 12 relative to control. The data set is classed as functional. As to conditions: route intraperitoneal.
Data set [8] concerns L1210. Description: Antitumor activity against mouse L1210 cells allografted in BD2F1 mouse assessed as increase in life span at 40 mg/kg, ip administered 1 to 9 days measured on day 10 to 12 relative to control. The format is functional. The note with it: route intraperitoneal.
Data set [9] in a line: Drug degradation in buffer assessed as formation of 3,6-Dihydro-3-beta-D-ribofuranosyl-7H-1,2,3-triazolo[4,5-d]-pyrimidine-7-thione at pH 7.3 after 6 days by HPLC analysis. The data set is classed as physicochemical. The note with it: pH 7.3, 144 h. Put shortly: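 Conversion in pH 7.3 buffer, under conditions meant to mirror the cytotoxicity assay, followed by high-pressure liquid chromatography.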

The test system of data set [10] is L1210. In words: Antitumor activity against mouse L1210 cells allografted in BD2F1 mouse assessed as increase in life span at 90 mg/kg, ip administered 1 to 9 days measured on day 10 to 12 relative to control. The note with it: route intraperitoneal. The data set is classed as functional.

For the compound `CSc1ncnc2[nH]nnc12`, the EC50 in [1] is above 300 µM.

As for `CSc1ncnc2nn([C@@H]3O[C@H](CO)[C@@H](O)[C@H]3O)nc12`, the EC50 in [1] was found to be 6 µM.

`CSc1ncnc2c1nnn2[C@@H]1O[C@H](COC(C)=O)[C@@H](OC(C)=O)[C@H]1OC(C)=O`: the EC50 in [1] was found to be 0.5 µM.

For the compound `CC(C)=CCNc1ncnc2c1nnn2[C@@H]1O[C@H](CO)[C@@H](O)[C@H]1O`, the EC50 in data set [1] was below 3 µM.

On to `Nc1ncnc2snnc12`, for which the “growth inhibition (GI)” value in the data set with HEp-2 [2] was “inactive”.

Take `COc1ncnc2c1nnn2[C@@H]1O[C@H](CO)[C@@H](O)[C@H]1O`: the ILS in the data set with L1210 [3] is reported as 29%. Moreover, the “Ratio ED50” value with HEp-2 [4] and with HEp-2 [5] was 6 throughout. Also, the EC50 in data set [1] is 0.3 µM.

Turning to `CCSc1ncnc2c1nnn2[C@@H]1O[C@H](CO)[C@@H](O)[C@H]1O`, the “Ratio ED50” value in the data set with HEp-2 [4] turned out to be 300. Further, the EC50 in [1] is 0.1 µM.

On to `Nc1ncnc2c1nnn2[C@@H]1O[C@H](CO)[C@@H](O)[C@H]1O`, for which the ILS in the data set on L1210 [3] is 39%. For the same compound, the “Ratio ED50” value with HEp-2 [4] amounted to 2; in the data set with HEp-2 [5] it was 2; with HEp-2 [6] it was 60. Also, in [1], the EC50 was 0.8 µM.

As for `OC[C@H]1O[C@@H](Nc2ncnc3snnc23)[C@H](O)[C@@H]1O`, the ILS at 60 mg/kg with L1210 [7] amounted to 28%. The EC50 in [1] was 0.1 µM. In addition, in the data set with L1210 [8], the increase in lifespan (ILS) at 40 mg/kg was found to be 25%. Moreover, the Stability result in [9] is listed as “Stable”. Besides, the ILS at 90 mg/kg in the data set with L1210 [10] came to 36%.

Turning to `CCOc1ncnc2c1nnn2[C@@H]1O[C@H](CO)[C@@H](O)[C@H]1O`, in the data set on HEp-2 [5], the “Ratio ED50” value is reported as 20. Further, the EC50 in data set [1] worked out at 0.1 µM.

For `CSc1ncnc2c1nnn2[C@@H]1O[C@H](CO)[C@@H](O)[C@H]1O`, the ILS in the data set with L1210 [3] is listed as 23%. Moreover, the “Ratio ED50” value in the data set with HEp-2 [4] worked out at 3000; in the data set with HEp-2 [5], 2000. Moreover, the EC50 in [1] amounted to 0.02 µM.

For the compound `Nc1ncnc2nn([C@@H]3O[C@H](CO)[C@@H](O)[C@H]3O)nc12`, the EC50 in data set [1] is above 70 µM.

Turning to `CSc1ncnc2nn([C@@H]3O[C@H](COC(C)=O)[C@@H](OC(C)=O)[C@H]3OC(C)=O)nc12`, the EC50 in [1] came to 7 µM.

As to `OC[C@H]1O[C@@H](n2nnc3c(S)ncnc32)[C@H](O)[C@@H]1O`, the “Ratio ED50” value in the data set with HEp-2 [4] came to 40; in the data set on HEp-2 [5], 90. The EC50 in data set [1] was determined as 1 µM.

As to `CCCCNc1ncnc2c1nnn2[C@@H]1O[C@H](CO)[C@@H](O)[C@H]1O`, the EC50 in [1] was 0.3 µM.
